Results as given in ChEMBL document CHEMBL2157981, “Synthesis of new antimicrobial pyrrolo[2,1-a]isoquinolin-3-ones” (2012).
Active and inactive are the calls of the source. No cut-off for these calls is given here.

Assays:
Staphylococcus aureus [1] = test: Bactericidal activity against Staphylococcus aureus CECT 86 at 0.2 mg/disk after 24 hrs by agar diffusion assay; type: functional
Method in brief: (§1)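 Each bacterium, kept as 24-h cultures on solid-medium slants, was reactivated in Nutrient Broth for 24 h at 28 or 37 °C depending on species. 1 mL of this suspension was plated and overlaid with 15 mL Plate Count Agar. Once the agar solidified, five paper disks loaded with test product were applied. Plates were incubated 24 h in the dark at 28 or 37 °C by species.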

Enterococcus faecalis [2] = test: Bactericidal activity against Enterococcus faecalis CECT 481 at 0.2 mg/disk after 24 hrs by agar diffusion assay; type: functional; method in brief: as §1
Fusarium culmorum [3] = test: Fungicidal activity against Fusarium culmorum CCM 172 at […] after 48 hrs by agar diffusion assay; type: functional, organism-based; details: 0.4 mg/disk
Method in brief: (§2)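 Fungi were grown 7 days at 28 °C on PDA, then suspended in 0.05% Tween 80 in sterile water to about 10^6 conidia/mL. 1 mL was mixed into 15 mL PDA. After setting, four 0.5 cm paper disks impregnated with test product were added. Controls were solvent-only disks and benomyl disks, dosed per fungus. The read-out was the no-growth inhibition zone (mm), as the mean ± SE of three independent experiments.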

[4] = test system: Pectobacterium carotovorum; test: Bactericidal activity against Erwinia carotovora CECT 225 at 0.2 mg/disk after 24 hrs by agar diffusion assay; type: functional; method in brief: as §1
Salmonella typhi [5] = test: Bactericidal activity against Salmonella typhi CECT 409 at 0.2 mg/disk after 24 hrs by agar diffusion assay; type: functional; details: for Activity: Salmonella enterica subsp. enterica serovar Typhi
Method in brief: (§3)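 Bacteria from 24-h slant cultures reactivated in Nutrient Broth for 24 h at 28 or 37 °C depending on strain. 1 mL of suspension was placed in a plate and overlaid with 15 mL Plate Count Agar. After solidification, five paper disks loaded with compound were applied. Plates were incubated 24 h in the dark at 28 or 37 °C depending on strain.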

Bacillus cereus [6] = test: Bactericidal activity against Bacillus cereus CECT 148 at 0.2 mg/disk after 24 hrs by agar diffusion assay; type: functional; method in brief: as §1
[7] = test system: Phytophthora citrophthora; test: Fungicidal activity against Phytophthora citrophthora CECT 2353 at 0.4 mg/disk after 48 hrs by agar diffusion assay; type: functional, organism-based; method in brief: as §2
Trichoderma viride [8] = test: Fungicidal activity against Trichoderma viride CECT 2423 at 0.4 mg/disk after 48 hrs by agar diffusion assay; type: functional, organism-based; method in brief: as §2
Escherichia coli [9] = test: Bactericidal activity against Escherichia coli CECT 100 at 0.2 mg/disk after 24 hrs by agar diffusion assay; type: functional; method in brief: as §1
Geotrichum candidum [10] = test: Fungicidal activity against Geotrichum candidum CCM 245 at 0.4 mg/disk after 48 hrs by agar diffusion assay; type: functional, organism-based; method in brief: as §2
Escherichia coli [11] = test: Bactericidal activity against Escherichia coli CECT 405 at 0.2 mg/disk after 24 hrs by agar diffusion assay; type: functional; method in brief: as §1
Aspergillus parasiticus [12] = test: Fungicidal activity against Aspergillus parasiticus CECT 2681 at 0.4 mg/disk after 48 hrs by agar diffusion assay; type: functional, organism-based; method in brief: as §2
Trichoderma viride [13] = test: Fungicidal activity against Trichoderma viride CECT 2423 at 0.2 mg/disk after 48 hrs by agar diffusion assay; type: functional; method in brief: as §2
Aspergillus parasiticus [14] = test: Fungicidal activity against Aspergillus parasiticus CECT 2681 at 0.2 mg/disk after 48 hrs by agar diffusion assay; type: functional; method in brief: as §2
Geotrichum candidum [15] = test: Fungicidal activity against Geotrichum candidum CCM 245 at 0.2 mg/disk after 48 hrs by agar diffusion assay; type: functional; method in brief: as §2
Fusarium culmorum [16] = test: Fungicidal activity against Fusarium culmorum CCM 172 at 0.2 mg/disk after 48 hrs by agar diffusion assay; type: functional; method in brief: as §2
[17] = test system: Phytophthora citrophthora; test: Fungicidal activity against Phytophthora citrophthora CECT 2353 at 0.2 mg/disk after 48 hrs by agar diffusion assay; type: functional; method in brief: as §2
Salmonella typhi [18] = test: Bactericidal activity against Salmonella typhi CECT 409 at 0.3 mg/disk after 24 hrs by agar diffusion assay; type: functional, organism-based; details: Salmonella enterica subsp. enterica serovar Typhi; method in brief: as §3
Escherichia coli [19] = test: Bactericidal activity against Escherichia coli CECT 100 at 0.3 mg/disk after 24 hrs by agar diffusion assay; type: functional, organism-based; method in brief: as §1
Enterococcus faecalis [20] = test: Bactericidal activity against Enterococcus faecalis CECT 481 at 0.3 mg/disk after 24 hrs by agar diffusion assay; type: functional, organism-based; method in brief: as §1
Bacillus cereus [21] = test: Bactericidal activity against Bacillus cereus CECT 148 at 0.3 mg/disk after 24 hrs by agar diffusion assay; type: functional, organism-based; method in brief: as §1
Escherichia coli [22] = test: Bactericidal activity against Escherichia coli CECT 405 at 0.3 mg/disk after 24 hrs by agar diffusion assay; type: functional, organism-based; method in brief: as §1
Staphylococcus aureus [23] = test: Bactericidal activity against Staphylococcus aureus CECT 86 at 0.3 mg/disk after 24 hrs by agar diffusion assay; type: functional, organism-based; method in brief: as §1
[24] = test system: Pectobacterium carotovorum; test: Bactericidal activity against Erwinia carotovora CECT 225 at 0.3 mg/disk after 24 hrs by agar diffusion assay; type: functional, organism-based; method in brief: as §1
[25] = test system: Phytophthora citrophthora; test: Fungicidal activity against Phytophthora citrophthora CECT 2353 at 30 ug/disk after 48 hrs by agar diffusion assay; type: functional; details: CECT 2353, 48 h, read-out: IZ
Method in brief: (§4)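 Fungi were grown on PDA for 7 days at 28 °C and suspended in 0.05% Tween 80 to about 10^6 conidia/mL. 1 mL was mixed into 15 mL PDA. Four 0.5 cm paper disks carrying compound were placed on the set agar. Solvent-only disks served as negative control. The inhibition zone (mm) around each disk was measured. Values are the mean of three independent experiments.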

Aspergillus parasiticus [26] = test: Fungicidal activity against Aspergillus parasiticus CECT 2681 at 20 ug/disk after 48 hrs by agar diffusion assay; type: functional; details: CECT 2681, 48 h, read-out: IZ; method in brief: as §4
Trichoderma viride [27] = test: Fungicidal activity against Trichoderma viride CECT 2423 at 20 ug/disk after 48 hrs by agar diffusion assay; type: functional; details: CECT 2423, 48 h, read-out: IZ; method in brief: as §4

| SMILES | Activity (Fusarium culmorum [3]) | Activity [7] | Activity (Trichoderma viride [8]) | Activity (Geotrichum candidum [10]) | Activity (Aspergillus parasiticus [12]) | inhibition zone (IZ) (Staphylococcus aureus [1]) [mm] | inhibition zone (IZ) (Enterococcus faecalis [2]) [mm] | inhibition zone (IZ) [4] [mm] | inhibition zone (IZ) (Salmonella typhi [5]) [mm] | inhibition zone (IZ) (Bacillus cereus [6]) [mm] | inhibition zone (IZ) (Escherichia coli [9]) [mm] | inhibition zone (IZ) (Geotrichum candidum [15]) [mm] | inhibition zone (IZ) (Fusarium culmorum [16]) [mm] | inhibition zone (IZ) (Escherichia coli [11]) [mm] | other results |
| --- | --- | --- | --- | --- | --- | --- | --- | --- | --- | --- | --- | --- | --- | --- | --- |
| O=C(COc1cc2c(cc1OCC(=O)Nc1ccccc1)C1CCC(=O)N1CC2)Nc1ccccc1 (stereo not given) | inactive | inactive | inactive | inactive | inactive |  |  |  |  |  |  |  |  |  | Activity (Staphylococcus aureus [1]): inactive; Activity (Enterococcus faecalis [2]): inactive; Activity [4]: inactive; Activity (Salmonella typhi [5]): inactive; Activity (Bacillus cereus [6]): inactive; Activity (Escherichia coli [9]): inactive; Activity (Escherichia coli [11]): inactive |
| O=C1CCC2c3ccc(OCc4ccc(F)cc4)cc3CCN12 (stereo not given) |  |  |  |  |  | 6.33 | 0 | 8 | 0 | 7.5 | 0 | 7 | 10.5 | 6.16 | inhibition zone (IZ) (Trichoderma viride [13]): 8.1 mm; inhibition zone (IZ) (Aspergillus parasiticus [14]): 7.83 mm; inhibition zone (IZ) [17]: 10.66 mm |
| O=C1CCC2c3cc(O)c(O)cc3CCN12 (racemic) | inactive | inactive | inactive | inactive | inactive | 0 | 0 | 0 | 0 | 6.66 | 0 |  |  | 0 |  |
| COc1cc2c(cc1Cl)CCN1C(=O)CCC21 (stereo not given) |  |  |  |  |  | 7.83 | 6.83 | 10.33 |  | 7.33 | 6.16 | 6.33 | 7.5 | 6.83 | inhibition zone (IZ) (Trichoderma viride [13]): 0 mm; inhibition zone (IZ) (Aspergillus parasiticus [14]): 7.5 mm; inhibition zone (IZ) [17]: 6.83 mm |
| CN(C)[C@@H]1C(O)=C(C(N)=O)C(=O)[C@@]2(O)C(O)=C3C(=O)c4c(O)cccc4[C@@](C)(O)[C@H]3C[C@@H]12 [TETRACYCLINE] |  |  |  |  |  | 27 | 26 | 13.33 |  | 24.33 | 25.66 |  |  | 25.66 |  |
| O=C1CCC2c3ccc(OCc4ccccc4)cc3CCN12 (stereo not given) |  |  |  |  |  | 0 | 6.83 | 7.26 | 6 | 8.66 | 0 | 6.16 | 12 | 6.33 | inhibition zone (IZ) (Trichoderma viride [13]): 6 mm; inhibition zone (IZ) (Aspergillus parasiticus [14]): 6.83 mm; inhibition zone (IZ) [17]: 11.33 mm |
| CCNC(=O)Oc1cc2c(cc1Cl)CCN1C(=O)CCC21 (stereo not given) | inactive | inactive | inactive | inactive | inactive |  |  |  |  |  |  |  |  |  | Activity (Staphylococcus aureus [1]): inactive; Activity (Enterococcus faecalis [2]): inactive; Activity [4]: inactive; Activity (Salmonella typhi [5]): inactive; Activity (Bacillus cereus [6]): inactive; Activity (Escherichia coli [9]): inactive; Activity (Escherichia coli [11]): inactive |
| O=C1CCC2c3ccc(O)cc3CCN12 (stereo not given) |  |  |  |  |  | 0 | 0 | 0 | 0 | 7.5 | 0 |  |  | 0 | Activity (Trichoderma viride [13]): inactive; Activity (Aspergillus parasiticus [14]): inactive; Activity (Geotrichum candidum [15]): inactive; Activity (Fusarium culmorum [16]): inactive; Activity [17]: inactive |
| CCNC(=O)Oc1ccc2c(c1)CCN1C(=O)CCC21 (stereo not given) |  |  |  |  |  | 0 | 8.5 | 8.83 | 7.5 | 6.5 | 6.33 | 0 | 0 | 6.83 | inhibition zone (IZ) (Trichoderma viride [13]): 0 mm; inhibition zone (IZ) (Aspergillus parasiticus [14]): 0 mm; inhibition zone (IZ) [17]: 9.66 mm |
| O=C1CCC2c3cc(OCc4ccc(F)cc4)c(OCc4ccc(F)cc4)cc3CCN12 (stereo not given) | inactive | inactive | inactive | inactive | inactive | 0 | 6.33 | 7 | 5.83 | 7.33 | 0 |  |  | 6.83 |  |
| O=C(COc1ccc2c(c1)CCN1C(=O)CCC21)Nc1ccccc1 (stereo not given) |  |  |  |  |  | 0 | 7.33 | 8 |  | 8.83 | 0 |  |  | 7.5 | Activity (Trichoderma viride [13]): inactive; Activity (Aspergillus parasiticus [14]): inactive; Activity (Geotrichum candidum [15]): inactive; Activity (Fusarium culmorum [16]): inactive; Activity [17]: inactive |
| COc1cc2c(cc1OC)C1CCC(=O)N1CC2 (stereo not given) | inactive | inactive | inactive | inactive | inactive |  |  |  |  |  |  |  |  |  | Activity (Salmonella typhi [18]): Active; Activity (Escherichia coli [19]): Active; Activity (Enterococcus faecalis [20]): Active; Activity (Bacillus cereus [21]): Active; Activity (Escherichia coli [22]): Active; Activity (Staphylococcus aureus [23]): Active; Activity [24]: Active |
| O=C(COc1ccc2c(c1)CCN1C(=O)CCC21)N1CCCCC1 (stereo not given) |  |  |  |  |  |  |  |  |  |  |  |  |  |  | Activity (Staphylococcus aureus [1]): inactive; Activity (Enterococcus faecalis [2]): inactive; Activity [4]: inactive; Activity (Salmonella typhi [5]): inactive; Activity (Bacillus cereus [6]): inactive; Activity (Trichoderma viride [13]): inactive; Activity (Aspergillus parasiticus [14]): inactive; Activity (Escherichia coli [9]): inactive; Activity (Geotrichum candidum [15]): inactive; Activity (Fusarium culmorum [16]): inactive; Activity (Escherichia coli [11]): inactive; Activity [17]: inactive |
| O=C1CCC2c3cc(O)c(Cl)cc3CCN12 (stereo not given) | inactive | inactive | inactive | inactive | inactive |  |  |  |  |  |  |  |  |  | Activity (Staphylococcus aureus [1]): inactive; Activity (Enterococcus faecalis [2]): inactive; Activity [4]: inactive; Activity (Salmonella typhi [5]): inactive; Activity (Bacillus cereus [6]): inactive; Activity (Escherichia coli [9]): inactive; Activity (Escherichia coli [11]): inactive |
| CCCCNC(=O)n1c(NC(=O)OC)nc2ccccc21 [BENOMYL] |  |  |  |  |  |  |  |  |  |  |  | 0 | 27.66 |  | zone of inhibition at 30 µg/disc [25]: 44.3 mm; zone of inhibition at 20 µg/disc (Aspergillus parasiticus [26]): 29.3 mm; zone of inhibition at 20 µg/disc (Trichoderma viride [27]): 29.3 mm |
